Only some compounds are listed: those with a hit (about 6% of all), similar ones and a draw of the others.
Pyk2 oligo antag – Pyk2 (human) oligomerization antagonism; Q14289; Q293 cells, Pyk2 FERM NanoBiT luminescence; active compounds read low; z-score (the deposit names both 25 µM and 10 µM); 99,000 tested, 0.83% active;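 active = Z-score of -3 or lower, scaled per plate to the spread of control and sample wells; inactive = z-score above -3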;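 also: negative z-score means lost luminescence so less FERM oligomerization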
Fibroblast inh – blocks proliferation of human lung fibroblasts; AID 719; viability, % at 10 µM; LL 47 human lung fibroblast viability, ATP luminescence; active compounds read low; 85,000 tested, 1.1% active;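 active = viability at or below 50% in the single dose screen; inactive = viability above 50%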;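 also: compound exposure lasted 72 h before the ATP readout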
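Material: human lung fibroblast line LL 47, low passage; Evaluation: viability percentage against median untreated-cell control; Buffer or medium: 15% FBS in IMEM; Incubation: 72 h compound exposure at 37 °C after overnight plating; Dosing: 0.1% DMSO in all compound wells; Measured by: CellTiter-Glo luminescence.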
cytoskel mod – modifiers of cytoskeleton assembly. HUVEC TNFa F-actin phalloidin imaging, high content. inhibition, % at 2 µM. 91,000 tested, 0.18% active. AID 836;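 active = inhibition above the batch mean plus 3 SD and confirmed as a hit by visual image inspection, cut at about 30% in these data, passing the limit was not always enough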
HUVEC prolif 384 – inhibitors of human endothelial cell proliferation; HUVEC proliferation, CellTiter-Glo luminescence, 72 h; active compounds read low; viability, % at 10 µM (by protocol); 86,000 tested, 1.1% active;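 active = viability at or below 30%; inactive = viability above 30%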
H69AR inhibit – blocks growth of human H69AR lung tumor cells | viability, % at 10 µM | AID 598 | 85,000 tested, 6% active | H69AR lung tumor viability, ATP luminescence, 72 h; active compounds read low;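 active = viability at or below 40%; inactive = viability above 40%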;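 also: multidrug resistant small cell line overexpressing MRP-1 efflux transporter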
Jurkat viability – cytotoxicity toward Jurkat cells; Jurkat E6.1 viability, ATP luminescence, 48 h; inhibition, % at 4 µM; 56,000 tested, 1.2% active; AID 463;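 active = inhibition above the mean inhibition of all tested compounds plus 3 SD, cut at about 28% in these data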
Hits are given with their value; – = inactive; · = no result shown.

SMILES	Pyk2 oligo antag	Fibroblast inh	cytoskel mod	HUVEC prolif 384	H69AR inhibit	Jurkat viability
Brc1ccc(-c2csc(NNC3=NCCCCC3)n2)cc1	–	48	–	–	–	·
CC1CCN(C(=O)CSc2nnc(-c3cccnc3)n2C2CCCCC2)CC1	–	·	–	–	26	–
Cc1cc(NC(=O)CCC2CCCC2)no1	–	–	–	–	–	–
S=C(Nc1ccccn1)c1ccccn1	–	–	–	–	1.3	–
CCOc1cc2c3c(c1)C1(C(=O)N3C(C)(C)C=C2C)C(C#N)=C(N)Oc2cc(O)ccc21 (centres undefined)	–	–	–	–	33.3	–
CCOC(=O)C1=C(O)/C(=C/c2cn(CC(=O)N3CCCC3)c3ccccc23)SC1=Nc1ccccc1	–	–	–	–	11	·
Cc1ccc(Cn2nnc3c(=O)n(CC(=O)NCc4ccc5c(c4)OCO5)cnc32)cc1	–	–	–	–	39	–
N#C/C(=C\c1ccc(-c2cccc(Cl)c2)o1)C(=O)Nc1cccc2cccnc12	–	–	–	–	15	·
O=C(O)c1ccc(NC(=S)NC(NC(=O)c2ccco2)C(Cl)(Cl)Cl)cc1 (centres undefined)	–	–	–	–	–	·
CCOC(=O)c1c(C)oc2c1cc(O)c1ccccc12	–	–	·	–	–	–
COc1ccc(-c2[nH]ncc2Oc2ccccc2OC)c(O)c1	–	–	–	–	39	–
Cc1cccc2cc(CN(CC3CCCO3)C(=O)NC3CCCCC3)c(=O)[nH]c12 (centres undefined)	–	–	–	–	–	–
CC(C)OCCCNc1ncnc2c1cnn2-c1ccccc1	–	–	·	–	–	·
N#C/C(=C\c1ccc(-c2ccccc2)o1)C(=O)Nn1cnnc1	–	·	–	·	·	·
CCn1ncc(C2=NOC(C(=O)NCc3ccc(Cl)cc3)C2)c1C (centres undefined)	–	–	·	–	37	92
COCCn1c(C)cc(C(=O)CSc2nc3ccccc3s2)c1C	–	·	·	·	·	·
Cc1cccc(NC(=O)c2c(O)c3cccc4c3n(c2=O)CCC4)n1	·	–	–	–	–	–
Cc1ccc(SCCC(=O)NCC2CCCO2)cc1 (centres undefined)	–	–	–	–	–	–
COCCCNc1ncnc2sc3c(c12)CCC(C)C3 (centres undefined)	–	–	–	–	39.0	·
Cc1nc(NCc2ccc3c(c2)OCO3)c2nnn(Cc3ccccc3)c2n1	–	47	·	–	–	–
Cc1cc(C(=O)CSc2nnc(-c3cccnc3)n2-c2ccccc2F)c(C)n1CC1CCCO1 (centres undefined)	–	–	–	–	–	·
CCOC(=O)c1cc2c(ccn2C)n1Cc1ccccc1C	–	–	63	–	–	–
O=C(CC1(O)C(=O)N(Cc2ccccc2)c2ccccc21)c1ccc2c(c1)OCO2 (centres undefined)	–	–	–	–	–	·
Cc1ccc(C(=O)CCNc2ccc(Br)cc2)o1	–	–	–	–	–	–
COC(=O)c1ccc(/C(O)=C(\C#N)c2nc3ccccc3s2)cc1	–	–	–	–	32	–
SMILES	Pyk2 oligo antag	Fibroblast inh	cytoskel mod	HUVEC prolif 384	H69AR inhibit	Jurkat viability
C=CCNc1nc(N)c(C(=O)c2ccc3c(c2)OCO3)s1	–	–	–	–	29	–
CC1C(c2ccccc2)N(C)C(c2ccccc2)C(C)C1(O)C#Cc1ccccc1 (centres undefined)	–	·	·	·	·	·
COc1ccc(NS(=O)(=O)c2ccc3c(c2)n(C)c(=O)n3C)cc1	–	·	–	·	·	·
Cc1oc2c(cc(NS(=O)(=O)c3ccc4c5c(cccc35)C(=O)N4)c3ccccc32)c1C(=O)OC(C)C	–	–	–	–	31.4	·
Cc1ccc(-c2cc(C(F)F)n3ncc(C(=O)Nc4ccc(S(=O)(=O)Nc5ccccc5C)cc4)c3n2)cc1	–	·	–	·	·	·
OCCSc1c(F)c(SCCO)c(SCCO)c(F)c1SCCO	–	–	–	–	–	–
CCCCC(C)n1[nH]c(=O)cc1N (centres undefined)	–	–	–	–	–	·
Cc1ccccc1OC(=O)n1c(=S)oc2cc(Cl)ccc21	–	·	–	·	·	·
COc1ccc2nc(Nc3nc(C)c(CCC(C)C)c(=O)[nH]3)nc(C)c2c1	–	–	–	–	–	–
CCOc1c(CNCCN2CCOCC2)cccc1OC	–	–	–	–	–	·
C=CCc1ccc(OCCCCN2CC(C)OC(C)C2)c(OC)c1 (centres undefined)	–	–	·	–	–	·
CCOc1cc2[nH]c(=S)n(CCC(=O)N3CCc4ccccc4C3)c(=O)c2cc1OCC	–	–	–	–	28	·
CCn1c(SCc2ccccc2)nnc1-c1ccc(S(=O)(=O)N2CCCCC2)cc1	–	–	–	–	26	–
Cc1cc(C)c2c(n1)sc1c(N3CCOCC3)ncnc12	·	–	–	22	–	–
Cc1c(Cl)cccc1Nc1nc(N)nc(CSCCO)n1	–	–	–	–	4.3	–
CCc1ccc(NC(=O)CSC2=C(C#N)C(c3ccco3)C3=C(CCCC3=O)N2)cc1 (centres undefined)	–	–	–	–	–	·

Bioassay records from PubChem BioAssay.
